Measured values taken from ChEMBL document CHEMBL5096186, “Design, Synthesis, and Biological Evaluation of Novel Pyrimido[4,5-b]indole Derivatives Against Gram-Negative Multidrug-Resistant Pathogens” (J Med Chem, 2021).
In brackets after ≈: the same amount, converted by molar mass.

What was measured:
Staphylococcus aureus [1] = assay: Antibacterial activity against methicillin-resistant Staphylococcus aureus strains 15 1 to 4 assessed as reduction in bacterial growth incubated for 18 to 20 hrs by CLSI based microdilution method; format: functional; settings: time 18-20 hrs
Summary of the method: (§1)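 Broth microdilution per CLSI. Compounds dissolved in DMSO (levofloxacin and meropenem in water) as 64 μg/mL stock, then serial twofold dilutions in broth giving 64 to 0.008 μg/mL. […] Clinical isolates tested as several strains per group; racemic GP-1 served as positive control; values given as MIC ranges.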

Staphylococcus aureus [2] = assay: Antibacterial activity against methicillin-sensitive Staphylococcus aureus strains 15 1 to 4 assessed as reduction in bacterial growth incubated for 18 to 20 hrs by CLSI based microdilution method; format: functional; settings: time 18-20 hrs; summary of the method: as §1
[3] = system: Staphylococcus epidermidis; assay: Antibacterial activity against methicillin-resistant Staphylococcus epidermidis strains 15 1 to 4 assessed as reduction in bacterial growth incubated for 18 to 20 hrs by CLSI based microdilution method; format: functional; settings: time 18-20 hrs; summary of the method: as §1
[4] = system: Staphylococcus epidermidis; assay: Antibacterial activity against methicillin-sensitive Staphylococcus epidermidis strains 15 1 to 4 assessed as reduction in bacterial growth incubated for 18 to 20 hrs by CLSI based microdilution method; format: functional; settings: time 18-20 hrs; summary of the method: as §1
Escherichia coli [5] = assay: Antibacterial activity against ESBL-producing Escherichia coli ATCC 35218 strains 15 1 to 3 assessed as reduction in bacterial growth incubated for 18 to 20 hrs by CLSI based microdilution method; format: functional; settings: time 18-20 hrs
Summary of the method: (§2)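 CLSI broth microdilution. Compounds in DMSO (levofloxacin and meropenem in water), serial twofold dilutions in broth, 64 to 0.008 μg/mL. […] Results reported as MIC ranges across strains.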

Escherichia coli [6] = assay: Antibacterial activity against Escherichia coli ATCC 35218 strains 15 1 to 3 assessed as reduction in bacterial growth incubated for 18 to 20 hrs by CLSI based microdilution method; format: functional; settings: time 18-20 hrs; summary of the method: as §2
Pseudomonas aeruginosa [7] = assay: Antibacterial activity against multidrug resistant Pseudomonas aeruginosa strains 15 1 to 3 assessed as reduction in bacterial growth incubated for 18 to 20 hrs by CLSI based microdilution method; format: functional; settings: time 18-20 hrs; summary of the method: as §1
[8] = biological target: hERG (KCNH2) potassium channel (Homo sapiens, UniProt Q12809); assay: Inhibition of hERG potassium channel assessed as maximum inhibition rate at 40 uM at -80 mV holding potential incubated for 120 seconds by whole cell-automated voltage clamp analysis assay relative to control; format: toxicity; settings: time 120 sec
Chain of hERG (KCNH2) potassium channel (Q12809 whole entry): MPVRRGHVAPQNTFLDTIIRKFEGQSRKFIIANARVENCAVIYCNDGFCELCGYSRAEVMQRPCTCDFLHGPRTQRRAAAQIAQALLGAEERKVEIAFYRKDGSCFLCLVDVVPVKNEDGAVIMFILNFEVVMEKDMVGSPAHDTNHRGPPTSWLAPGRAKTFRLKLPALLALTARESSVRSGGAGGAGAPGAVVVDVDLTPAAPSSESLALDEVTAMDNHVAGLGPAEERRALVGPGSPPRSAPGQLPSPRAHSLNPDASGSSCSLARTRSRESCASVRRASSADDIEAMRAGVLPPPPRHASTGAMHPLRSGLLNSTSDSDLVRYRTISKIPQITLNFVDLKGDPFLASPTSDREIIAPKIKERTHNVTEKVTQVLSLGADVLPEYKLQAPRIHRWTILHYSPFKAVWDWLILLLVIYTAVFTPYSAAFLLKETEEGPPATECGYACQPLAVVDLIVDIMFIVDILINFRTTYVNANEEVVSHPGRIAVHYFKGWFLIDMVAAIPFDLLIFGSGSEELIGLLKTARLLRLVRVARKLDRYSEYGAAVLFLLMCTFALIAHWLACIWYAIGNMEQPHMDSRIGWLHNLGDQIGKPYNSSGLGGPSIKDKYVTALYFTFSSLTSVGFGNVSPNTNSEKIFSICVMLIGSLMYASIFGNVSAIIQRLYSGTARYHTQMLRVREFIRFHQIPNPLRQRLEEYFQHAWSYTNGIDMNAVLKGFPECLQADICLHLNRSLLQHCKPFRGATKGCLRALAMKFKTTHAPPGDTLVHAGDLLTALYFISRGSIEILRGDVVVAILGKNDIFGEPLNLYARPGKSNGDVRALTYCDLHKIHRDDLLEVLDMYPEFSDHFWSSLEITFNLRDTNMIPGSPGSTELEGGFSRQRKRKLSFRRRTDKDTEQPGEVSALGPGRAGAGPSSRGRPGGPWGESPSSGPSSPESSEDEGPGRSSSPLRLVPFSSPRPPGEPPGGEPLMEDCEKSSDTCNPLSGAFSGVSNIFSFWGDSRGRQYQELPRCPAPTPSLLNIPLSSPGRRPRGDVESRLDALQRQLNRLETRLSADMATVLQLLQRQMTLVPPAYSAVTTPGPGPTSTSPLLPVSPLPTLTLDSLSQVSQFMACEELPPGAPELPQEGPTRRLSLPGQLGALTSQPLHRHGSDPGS
Summary of the method: (§3)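 Automated whole-cell patch clamp, holding potential −80 mV. Voltage protocol applied every 20 s. Baseline set with external solution containing 0.1% DMSO and stabilised 3 min. Compound applied until steady state, at least 3 min, then washout. Maximum tested concentration 40 μM, or 3 μM for cisapride as positive control.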

[9] = biological target: Voltage-gated inwardly rectifying potassium channel KCNH2 (Homo sapiens, UniProt Q12809); assay: Inhibition of hERG potassium channel assessed as […] at -80 mV holding potential incubated for 120 seconds by whole cell-automated voltage clamp analysis assay; format: toxicity; summary of the method: as §3
Chain of Voltage-gated inwardly rectifying potassium channel KCNH2 (Q12809 whole entry): as above

Escherichia coli [10] = assay: Antibacterial activity against ESBL-producing multidrug resistant Escherichia coli assessed as reduction in bacterial growth incubated for 18 to 20 hrs by CLSI based microdilution method; format: functional; settings: time 18-20 hrs; summary of the method: as §1
Escherichia coli [11] = assay: Antibacterial activity against multidrug resistant wild type Escherichia coli ATCC BAA-2340 assessed as reduction in bacterial growth incubated for 18 to 20 hrs by CLSI based microdilution method; format: functional; settings: time 18-20 hrs; summary of the method: as §1
Escherichia coli [12] = assay: Antibacterial activity against multidrug resistant wild type Escherichia coli NCTC 13353 assessed as reduction in bacterial growth incubated for 18 to 20 hrs by CLSI based microdilution method; format: functional; settings: time 18-20 hrs; summary of the method: as §1
Klebsiella pneumoniae [13] = assay: Antibacterial activity against KPC2-producing multidrug resistant Klebsiella pneumoniae assessed as reduction in bacterial growth incubated for 18 to 20 hrs by CLSI based microdilution method; format: functional; settings: time 18-20 hrs; summary of the method: as §1
Klebsiella pneumoniae [14] = assay: Antibacterial activity agains wild type Klebsiella pneumoniae ATCC BAA-1705 assessed as reduction in bacterial growth incubated for 18 to 20 hrs by CLSI based microdilution method; format: functional; settings: time 18-20 hrs; summary of the method: as §2
Klebsiella pneumoniae [15] = assay: Antibacterial activity agains wild type Klebsiella pneumoniae ATCC BAA-2470 assessed as reduction in bacterial growth incubated for 18 to 20 hrs by CLSI based microdilution method; format: functional; settings: time 18-20 hrs; summary of the method: as §1
Acinetobacter baumannii [16] = assay: Antibacterial activity agains OXA23-producing multidrug resistant Acinetobacter baumannii assessed as reduction in bacterial growth incubated for 18 to 20 hrs by CLSI based microdilution method; format: functional; settings: time 18-20 hrs; summary of the method: as §1
Acinetobacter baumannii [17] = assay: Antibacterial activity against wild type Acinetobacter baumannii NCTC 13304 assessed as reduction in bacterial growth incubated for 18 to 20 hrs by CLSI based microdilution method; format: functional; settings: time 18-20 hrs; summary of the method: as §1
Pseudomonas aeruginosa [18] = assay: Antibacterial activity against IMP4-producing multidrug resistant Pseudomonas aeruginosa assessed as reduction in bacterial growth incubated for 18 to 20 hrs by CLSI based microdilution method; format: functional; settings: time 18-20 hrs; summary of the method: as §1
Pseudomonas aeruginosa [19] = assay: Antibacterial activity against wild type Pseudomonas aeruginosa ATCC 27853 assessed as reduction in bacterial growth incubated for 18 to 20 hrs by CLSI based microdilution method; format: functional; settings: time 18-20 hrs; summary of the method: as §2
[20] = Metabolic stability in rat liver microsome assessed as elimination half life at 0.1 uM in presence of NADPH incubated upto 60 mins by LC-MS/MS analysis; format: ADME; settings: liver microsomes, read-out: beta t1/2
Summary of the method: (§4)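 Compound at 0.1 μM final, in 0.01% DMSO with 0.005% BSA. Incubated with rat or human liver microsomes at 0.33 mg/mL in 0.1 M Tris-HCl, pH 7.4, with 5 mM MgCl₂ and 1 mM NADPH, at 37 °C. Samples at 0, 7, 17, 30 and 60 min quenched with cold methanol and analysed by LC-MS/MS. Half-life, Cl_int and MF% derived as previously described.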

[21] = Metabolic stability in human liver microsome assessed as elimination half life at 0.1 uM in presence of NADPH incubated upto 60 mins by LC-MS/MS analysis; format: ADME; settings: liver microsomes, read-out: beta t1/2; summary of the method: as §4
[22] = Metabolic stability in rat liver microsome assessed as intrinsic clearance at 0.1 uM in presence of NADPH incubated upto 60 mins by LC-MS/MS analysis; format: ADME; settings: microsomes, 1 h; summary of the method: as §4
[23] = Metabolic stability in human liver microsome assessed as intrinsic clearance at 0.1 uM in presence of NADPH incubated upto 60 mins by LC-MS/MS analysis; format: ADME; settings: microsomes, 1 h; summary of the method: as §4
[24] = Metabolic stability in rat liver microsome assessed as metabolic bioavailability at 0.1 uM in presence of NADPH incubated upto 60 mins by LC-MS/MS analysis; format: ADME; settings: liver microsomes; summary of the method: as §4
[25] = Metabolic stability in human liver microsome assessed as metabolic bioavailability at 0.1 uM in presence of NADPH incubated upto 60 mins by LC-MS/MS analysis; format: ADME; settings: liver microsomes; summary of the method: as §4

| Compound | MIC (Staphylococcus aureus [1]) | MIC (Staphylococcus aureus [2]) | MIC [3] | MIC [4] | MIC (Escherichia coli [5]) | MIC (Escherichia coli [6]) | MIC (Pseudomonas aeruginosa [7]) | also measured |
| --- | --- | --- | --- | --- | --- | --- | --- | --- |
| CNc1cc(F)cc2c1[nH]c1nc(Oc3cnc(C)nc3)nc(N3CCC(=C(C)CN)CC3)c12 | 0.125 µg/mL (≈ 0.27 µM) | 0.125 µg/mL (≈ 0.27 µM) | < 0.008 µg/mL | 0.03 µg/mL (≈ 0.0649 µM) | 2 µg/mL (≈ 4.32 µM) | 0.25 µg/mL (≈ 0.541 µM) | > 8 µg/mL | – |
| CNc1cc(F)cc2c1[nH]c1nc(Oc3cnc(C)nc3)nc(N3CC(=C(CN)C(C)C)C3)c12 | – | < 0.008 µg/mL | – | < 0.008 µg/mL | 0.125 µg/mL (≈ 0.27 µM) | 0.03 µg/mL (≈ 0.0649 µM) | 1 µg/mL (≈ 2.16 µM) | inhibition at 2 min, 40 µM [8]: 26.5%; IC50 [9]: > 40 µM; MIC (Escherichia coli [10]): 1 µg/mL (≈ 2.16 µM); MIC (Escherichia coli [11]): 0.5 µg/mL (≈ 1.08 µM); MIC (Escherichia coli [12]): 0.5 µg/mL (≈ 1.08 µM); MIC (Klebsiella pneumoniae [13]): 2 µg/mL (≈ 4.32 µM); MIC (Klebsiella pneumoniae [14]): 4 µg/mL (≈ 8.65 µM); MIC (Klebsiella pneumoniae [15]): 2 µg/mL (≈ 4.32 µM); MIC (Acinetobacter baumannii [16]): 0.5 µg/mL (≈ 1.08 µM); MIC (Acinetobacter baumannii [17]): 0.5 µg/mL (≈ 1.08 µM); MIC (Pseudomonas aeruginosa [18]): 4 µg/mL (≈ 8.65 µM); MIC (Pseudomonas aeruginosa [19]): 2 µg/mL (≈ 4.32 µM); half-life at 0.1 µM [20]: 17.8 min; half-life at 0.1 µM [21]: 38 min; CLH [22]: 118.3 mL/min/g; CLH [23]: 55.2 mL/min/g; Fh at 1 h, 0.1 µM [24]: 27.3%; Fh at 1 h, 0.1 µM [25]: 26.2% |
| CNc1cc(F)cc2c1[nH]c1nc(Oc3cnc(C)nc3)nc(N3CCC(=CCN)CC3)c12 | 0.5 µg/mL (≈ 1.11 µM) | 1 µg/mL (≈ 2.23 µM) | 0.25 µg/mL (≈ 0.557 µM) | 0.25 µg/mL (≈ 0.557 µM) | 8 µg/mL (≈ 17.8 µM) | > 2 µg/mL | ≥ 16 µg/mL | – |
